Here are results for 3 compounds from ChEMBL document CHEMBL5653631, “A Potent and Selective ULK1 Inhibitor Suppresses Autophagy and Sensitizes Cancer Cells to Nutrient Stress” (iScience, 2018).

In assay [1] the target is Aurora kinase B (Homo sapiens) (UniProt Q96GD4). Put plainly: Inhibition of human recombinant AurB at 40 nM related to control ULK1. The essentials: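 Radiometric activity assays in a panel of 327 human recombinant kinases, each run in duplicate at one inhibitor concentration. Activity remaining is expressed as percent of vehicle control, and percent inhibition is calculated as 100% minus percent activity remaining.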

The target in assay [2] is Calcium/calmodulin-dependent protein kinase type 1B (Homo sapiens) (UniProt Q6P2M8). Put plainly: Inhibition of human recombinant CaMK1b at 500 nM in presence of ATP by radiometric assay relative to control.
Assay [3] deals with T1, Aurora kinase C (Homo sapiens) (UniProt Q9UQB9).
T1 sequence (whole entry): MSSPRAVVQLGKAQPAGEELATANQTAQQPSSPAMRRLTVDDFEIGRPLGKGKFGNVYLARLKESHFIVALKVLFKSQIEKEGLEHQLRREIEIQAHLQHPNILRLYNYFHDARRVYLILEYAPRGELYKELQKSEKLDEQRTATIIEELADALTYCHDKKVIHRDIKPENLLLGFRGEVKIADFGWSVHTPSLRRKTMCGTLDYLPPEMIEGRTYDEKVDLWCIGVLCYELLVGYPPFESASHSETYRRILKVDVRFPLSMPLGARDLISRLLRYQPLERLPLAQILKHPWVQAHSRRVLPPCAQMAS
Put plainly: Inhibition of human recombinant AurC at 500 nM related to control ULK1.

The target in assay [4] is Tyrosine-protein kinase receptor UFO (Homo sapiens) (UniProt P30530). Put plainly: Inhibition of human recombinant AXL at 500 nM related to control ULK1. The essentials: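 Panel of 327 recombinant human kinases, each assayed in vitro by radiometric activity assay in duplicate at a single inhibitor concentration per compound, chosen with reference to its ULK1 inhibition. Activity remaining was expressed as percent of vehicle control, and percent inhibition was calculated as 100 minus percent activity remaining.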

In assay [5] the target is T2, Dual specificity tyrosine-phosphorylation-regulated kinase 2 (Homo sapiens) (UniProt Q92630).
T2 sequence (whole entry): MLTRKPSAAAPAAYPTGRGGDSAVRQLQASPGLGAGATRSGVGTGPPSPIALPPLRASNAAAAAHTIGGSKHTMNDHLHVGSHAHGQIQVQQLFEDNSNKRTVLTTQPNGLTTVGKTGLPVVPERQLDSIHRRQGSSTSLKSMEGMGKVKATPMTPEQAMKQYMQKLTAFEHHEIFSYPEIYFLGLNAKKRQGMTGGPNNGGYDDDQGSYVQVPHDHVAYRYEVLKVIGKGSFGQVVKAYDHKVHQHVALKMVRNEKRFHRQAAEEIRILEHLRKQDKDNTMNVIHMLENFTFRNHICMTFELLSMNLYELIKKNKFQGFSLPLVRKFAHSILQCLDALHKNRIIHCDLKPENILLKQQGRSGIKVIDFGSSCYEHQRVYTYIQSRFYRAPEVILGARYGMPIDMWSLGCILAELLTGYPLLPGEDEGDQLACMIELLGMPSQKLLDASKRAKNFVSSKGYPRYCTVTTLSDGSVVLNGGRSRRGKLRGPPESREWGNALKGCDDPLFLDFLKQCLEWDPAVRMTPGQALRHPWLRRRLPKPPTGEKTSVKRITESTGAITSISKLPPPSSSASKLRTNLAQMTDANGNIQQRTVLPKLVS
Put plainly: Inhibition of human recombinant DYRK2 at 500 nM related to control ULK1.

Assay [6] addresses Ephrin type-A receptor 7 (Homo sapiens) (UniProt Q15375). Put plainly: Inhibition of human recombinant EphA7 at 500 nM related to control ULK1.
The target in assay [7] is T3, Protein kinase C zeta type (Homo sapiens) (UniProt Q05513).
T3 sequence (whole entry): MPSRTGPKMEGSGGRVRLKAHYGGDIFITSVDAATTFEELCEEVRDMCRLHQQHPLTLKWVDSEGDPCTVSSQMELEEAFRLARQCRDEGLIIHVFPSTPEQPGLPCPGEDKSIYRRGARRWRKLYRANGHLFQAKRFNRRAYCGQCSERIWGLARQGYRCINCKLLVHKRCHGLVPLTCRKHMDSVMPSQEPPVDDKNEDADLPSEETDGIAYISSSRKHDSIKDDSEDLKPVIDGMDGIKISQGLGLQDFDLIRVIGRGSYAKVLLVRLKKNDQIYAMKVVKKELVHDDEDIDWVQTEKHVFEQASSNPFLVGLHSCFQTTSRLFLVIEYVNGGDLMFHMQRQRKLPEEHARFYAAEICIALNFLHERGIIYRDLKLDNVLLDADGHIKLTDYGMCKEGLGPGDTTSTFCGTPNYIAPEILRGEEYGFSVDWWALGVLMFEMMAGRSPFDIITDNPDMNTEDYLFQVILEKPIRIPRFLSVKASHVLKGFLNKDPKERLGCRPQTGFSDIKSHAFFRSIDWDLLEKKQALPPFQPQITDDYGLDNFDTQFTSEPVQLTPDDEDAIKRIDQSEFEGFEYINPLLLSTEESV
Put plainly: Inhibition of human recombinant PKCz at 500 nM related to control ULK1.

The target of assay [8] is Calcium/calmodulin-dependent protein kinase type II subunit alpha (Homo sapiens) (UniProt Q9UQM7). Put plainly: Inhibition of human recombinant CaMK2a at 15 nM in presence of ATP by radiometric assay relative to control.
Assay [9] deals with T4, MAPK/MAK/MRK overlapping kinase (Homo sapiens) (UniProt Q9UQ07).
T4 sequence (whole entry): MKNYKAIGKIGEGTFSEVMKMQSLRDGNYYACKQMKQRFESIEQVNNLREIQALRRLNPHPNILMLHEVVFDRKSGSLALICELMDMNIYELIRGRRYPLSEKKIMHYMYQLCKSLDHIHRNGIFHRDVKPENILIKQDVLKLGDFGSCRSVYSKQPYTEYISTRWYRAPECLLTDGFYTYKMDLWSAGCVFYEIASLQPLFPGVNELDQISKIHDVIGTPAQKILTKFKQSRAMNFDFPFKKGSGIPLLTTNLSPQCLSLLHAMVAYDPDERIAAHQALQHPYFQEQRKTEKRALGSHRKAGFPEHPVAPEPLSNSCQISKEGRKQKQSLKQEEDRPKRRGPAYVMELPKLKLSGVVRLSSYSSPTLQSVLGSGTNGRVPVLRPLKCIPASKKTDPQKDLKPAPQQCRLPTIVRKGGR
Put plainly: Inhibition of human recombinant MOK at 15 nM in presence of ATP by radiometric assay relative to control.

Assay [10] addresses Serine/threonine-protein kinase PAK 6 (Homo sapiens) (UniProt Q9NQU5). Put plainly: Inhibition of human recombinant PAK6 at 15 nM in presence of ATP by radiometric assay relative to control.

Sequence of Calcium/calmodulin-dependent protein kinase type II subunit alpha (Homo sapiens) (Q9UQM7 whole entry): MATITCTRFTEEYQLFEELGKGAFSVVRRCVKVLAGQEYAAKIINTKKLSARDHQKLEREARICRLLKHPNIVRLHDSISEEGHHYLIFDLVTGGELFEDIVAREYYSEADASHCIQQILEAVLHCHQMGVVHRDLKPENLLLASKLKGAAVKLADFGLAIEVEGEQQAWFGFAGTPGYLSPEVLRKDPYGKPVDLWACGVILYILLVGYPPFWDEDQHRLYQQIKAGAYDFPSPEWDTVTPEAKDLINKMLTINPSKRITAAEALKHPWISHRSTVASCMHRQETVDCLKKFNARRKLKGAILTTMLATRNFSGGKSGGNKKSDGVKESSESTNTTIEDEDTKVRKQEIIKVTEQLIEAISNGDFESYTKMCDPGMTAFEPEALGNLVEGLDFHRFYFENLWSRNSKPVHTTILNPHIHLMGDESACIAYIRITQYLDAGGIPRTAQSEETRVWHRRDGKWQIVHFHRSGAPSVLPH
Sequence of Aurora kinase B (Homo sapiens) (Q96GD4 whole entry): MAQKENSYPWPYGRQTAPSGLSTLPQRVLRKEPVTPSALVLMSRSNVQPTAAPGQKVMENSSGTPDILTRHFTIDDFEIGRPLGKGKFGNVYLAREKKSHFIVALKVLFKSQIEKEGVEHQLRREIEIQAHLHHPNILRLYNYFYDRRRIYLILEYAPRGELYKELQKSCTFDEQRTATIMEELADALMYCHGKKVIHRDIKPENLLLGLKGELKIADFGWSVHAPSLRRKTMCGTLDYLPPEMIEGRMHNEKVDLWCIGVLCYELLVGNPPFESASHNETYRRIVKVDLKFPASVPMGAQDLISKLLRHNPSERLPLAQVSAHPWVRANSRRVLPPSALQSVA
Sequence of Ephrin type-A receptor 7 (Homo sapiens) (Q15375 28-998 limits assumed): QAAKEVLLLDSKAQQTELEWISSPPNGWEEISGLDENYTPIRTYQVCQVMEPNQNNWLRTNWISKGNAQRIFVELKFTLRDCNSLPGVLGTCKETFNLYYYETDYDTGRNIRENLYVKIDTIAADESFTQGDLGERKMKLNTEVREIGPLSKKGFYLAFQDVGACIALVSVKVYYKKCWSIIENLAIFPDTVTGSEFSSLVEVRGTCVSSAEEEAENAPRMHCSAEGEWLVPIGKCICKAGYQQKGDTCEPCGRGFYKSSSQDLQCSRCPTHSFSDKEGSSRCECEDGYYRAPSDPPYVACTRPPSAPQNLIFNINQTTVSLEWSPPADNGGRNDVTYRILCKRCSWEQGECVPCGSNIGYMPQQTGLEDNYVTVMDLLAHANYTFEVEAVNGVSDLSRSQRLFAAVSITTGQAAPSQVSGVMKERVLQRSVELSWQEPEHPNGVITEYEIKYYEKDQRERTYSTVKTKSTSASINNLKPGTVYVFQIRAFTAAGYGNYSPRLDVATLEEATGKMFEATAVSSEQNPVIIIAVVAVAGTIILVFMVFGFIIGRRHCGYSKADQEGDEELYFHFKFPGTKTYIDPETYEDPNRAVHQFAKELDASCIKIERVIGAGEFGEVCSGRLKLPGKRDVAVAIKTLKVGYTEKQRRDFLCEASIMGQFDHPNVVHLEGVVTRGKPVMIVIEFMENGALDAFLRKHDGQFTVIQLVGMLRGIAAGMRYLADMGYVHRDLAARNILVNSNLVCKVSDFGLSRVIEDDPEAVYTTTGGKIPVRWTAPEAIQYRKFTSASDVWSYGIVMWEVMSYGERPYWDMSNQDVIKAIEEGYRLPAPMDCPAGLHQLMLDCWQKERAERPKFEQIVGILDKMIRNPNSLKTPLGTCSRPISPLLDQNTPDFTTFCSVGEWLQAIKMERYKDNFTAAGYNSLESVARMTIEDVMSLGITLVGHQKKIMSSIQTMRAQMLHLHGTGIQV
Sequence of Serine/threonine-protein kinase PAK 6 (Homo sapiens) (Q9NQU5 whole entry, looked up): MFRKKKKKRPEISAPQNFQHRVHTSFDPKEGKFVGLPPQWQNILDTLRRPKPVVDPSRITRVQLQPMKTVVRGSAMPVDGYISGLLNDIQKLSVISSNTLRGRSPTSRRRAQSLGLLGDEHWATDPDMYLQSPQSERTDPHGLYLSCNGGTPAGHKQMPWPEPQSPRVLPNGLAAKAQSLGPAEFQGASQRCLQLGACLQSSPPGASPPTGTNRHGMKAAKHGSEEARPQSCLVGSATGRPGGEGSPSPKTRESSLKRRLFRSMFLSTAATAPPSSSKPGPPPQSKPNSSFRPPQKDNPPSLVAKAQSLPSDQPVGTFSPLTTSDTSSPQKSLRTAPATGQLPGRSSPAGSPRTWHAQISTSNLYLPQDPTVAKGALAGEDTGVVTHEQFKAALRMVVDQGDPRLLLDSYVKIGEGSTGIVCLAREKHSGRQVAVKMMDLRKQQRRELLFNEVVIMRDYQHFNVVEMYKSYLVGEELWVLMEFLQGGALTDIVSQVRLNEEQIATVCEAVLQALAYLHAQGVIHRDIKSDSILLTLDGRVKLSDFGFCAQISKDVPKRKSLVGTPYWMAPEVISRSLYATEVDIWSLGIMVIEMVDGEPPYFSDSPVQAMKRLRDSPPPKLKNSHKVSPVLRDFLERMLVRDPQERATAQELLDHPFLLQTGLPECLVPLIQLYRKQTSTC
Sequence of Calcium/calmodulin-dependent protein kinase type 1B (Homo sapiens) (Q6P2M8 whole entry): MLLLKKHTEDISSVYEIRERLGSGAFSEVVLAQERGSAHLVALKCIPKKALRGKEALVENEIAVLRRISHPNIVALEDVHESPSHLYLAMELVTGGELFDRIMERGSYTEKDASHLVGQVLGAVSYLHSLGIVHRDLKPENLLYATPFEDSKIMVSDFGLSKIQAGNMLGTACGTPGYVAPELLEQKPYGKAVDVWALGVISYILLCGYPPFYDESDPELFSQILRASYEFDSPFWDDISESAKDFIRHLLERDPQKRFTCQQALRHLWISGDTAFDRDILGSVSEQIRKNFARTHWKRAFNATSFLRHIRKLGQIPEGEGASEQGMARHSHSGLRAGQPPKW
Sequence of Tyrosine-protein kinase receptor UFO (Homo sapiens) (P30530 whole entry): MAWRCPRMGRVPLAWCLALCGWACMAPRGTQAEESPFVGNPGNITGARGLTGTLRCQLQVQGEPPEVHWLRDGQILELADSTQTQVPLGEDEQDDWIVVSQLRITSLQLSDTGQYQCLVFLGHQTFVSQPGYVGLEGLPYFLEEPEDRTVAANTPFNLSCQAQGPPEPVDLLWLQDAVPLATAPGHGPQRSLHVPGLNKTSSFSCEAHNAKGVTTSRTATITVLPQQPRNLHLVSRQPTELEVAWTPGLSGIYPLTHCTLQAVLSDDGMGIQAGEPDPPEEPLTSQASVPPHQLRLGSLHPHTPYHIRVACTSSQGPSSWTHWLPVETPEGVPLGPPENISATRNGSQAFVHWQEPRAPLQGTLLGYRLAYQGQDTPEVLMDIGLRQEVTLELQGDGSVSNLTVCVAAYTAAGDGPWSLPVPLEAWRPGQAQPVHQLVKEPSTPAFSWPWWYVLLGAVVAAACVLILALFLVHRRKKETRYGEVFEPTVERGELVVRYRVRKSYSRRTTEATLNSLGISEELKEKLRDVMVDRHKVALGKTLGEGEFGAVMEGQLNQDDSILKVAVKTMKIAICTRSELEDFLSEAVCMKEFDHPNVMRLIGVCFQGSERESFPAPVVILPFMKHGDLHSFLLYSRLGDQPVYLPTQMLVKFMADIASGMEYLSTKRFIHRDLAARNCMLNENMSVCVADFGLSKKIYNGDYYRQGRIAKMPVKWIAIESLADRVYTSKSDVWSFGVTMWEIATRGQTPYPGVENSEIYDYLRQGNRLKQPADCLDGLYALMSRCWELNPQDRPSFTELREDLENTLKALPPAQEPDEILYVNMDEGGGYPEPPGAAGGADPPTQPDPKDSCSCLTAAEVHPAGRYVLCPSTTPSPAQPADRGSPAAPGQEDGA

With `O=C(N[C@@H](C1CC1)C(F)(F)F)c1cc(-c2cnn3cc(-c4ccc(F)cc4)cnc23)cs1`, the fold change (FC) in [1] is 0.67.
By inhibition is commonly meant the percentage by which the read-out fell short of the control. Consider `CNC(=O)c1ccccc1Oc1nc(Nc2cc(OC)c(OC)c(OC)c2)ncc1Br`, for which, in [2], the inhibition was 0%. The fold change (FC) in assay [3] worked out at 0.99; in [4] it was 0.07; in assay [5], 0; in [6], 0; in assay [7], 0.
Consider `CC(C)[C@H](NC(=O)c1cc(-c2cnn3cc(-c4ccc(OCCN5CCCCC5)cc4)cnc23)cs1)C(F)(F)F`, for which the results for the inhibition in assay [8], in assay [9] and in assay [10] were 41%, 5% and 0%, respectively.
